Results as given in ChEMBL document CHEMBL4219092, “Design and synthesis of 1-(1-benzothiophen-7-yl)-1H-pyrazole, a novel series of G protein-coupled receptor 52 (GPR52) agonists” (Bioorg Med Chem, 2018).
In brackets after ≈: the same amount, converted by molar mass. Activity calls are given as the source filed them. The rule behind the calls is not given here.

How the values were obtained:
[1] = biological target: T1, G-protein coupled receptor 52 (Homo sapiens, UniProt Q9Y2T5); assay: Agonist activity at human GPR52 expressed in CHO cells assessed as increase in cAMP level after 30 mins by AlphaScreen assay; type: functional, cell-based
T1 sequence (Q9Y2T5 whole entry): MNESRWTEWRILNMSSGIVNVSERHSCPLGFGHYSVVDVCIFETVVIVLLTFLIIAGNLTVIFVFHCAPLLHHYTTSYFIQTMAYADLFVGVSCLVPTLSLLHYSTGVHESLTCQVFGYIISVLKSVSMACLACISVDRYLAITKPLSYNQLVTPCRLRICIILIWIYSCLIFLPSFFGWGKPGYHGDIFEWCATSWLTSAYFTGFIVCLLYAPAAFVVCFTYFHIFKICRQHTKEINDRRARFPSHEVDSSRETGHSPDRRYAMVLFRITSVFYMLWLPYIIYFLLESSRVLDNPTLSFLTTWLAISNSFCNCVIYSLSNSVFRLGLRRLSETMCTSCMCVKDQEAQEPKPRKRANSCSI
Summary of the method: (§1)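 CHO cells stably expressing human GPR52 (10,000 cells) were incubated with compound for 30 min at 37°C in HBSS with 5 mM HEPES pH 7.6, 0.5% BSA, 100 μM IBMX and 100 μM Ro20-1724. Anti-cAMP acceptor beads and biotinylated cAMP donor beads were then added, with overnight incubation at room temperature, and AlphaScreen was read. EC50 comes from mean curves (n=2-4) relative to the 50% response of 1 μM of a benzofuran reference agonist. Emax is expressed relative to that reference.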

[2] = Aqueous solubility of the compound at pH 6.8 by HPLC analysis; type: physicochemical
Summary of the method: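 Compound from DMSO stock was added to aqueous buffer at pH 6.8 (JP 15th edition second disintegration fluid) and incubated. Precipitate was removed by filter-plate filtration, and the dissolved compound in the filtrate was quantified by HPLC.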

[3] = biological target: T1, G-protein coupled receptor 52; assay: Agonist activity at human GPR52 expressed in CHO cells assessed as increase in cAMP level after 30 mins by AlphaScreen assay relative to N-(2-hydroxyethyl)-3-[2-[3-(trifluoromethyl)benzyl]-1-benzofuran-4-yl]benzamide; type: functional, cell-based; summary of the method: as §1
[4] = Cmax in ICR mouse at 0.1 mg/kg, iv and 1 mg/kg, po administered as cassette dose by LC-MS/MS analysis; type: ADME, organism-based; conditions: in vivo
Summary of the method: (§2)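 Male ICR mice (n=3), cassette dosing at 0.1 mg/kg i.v. or 1 mg/kg p.o. Blood was collected and centrifuged to plasma. Plasma was deproteinized and centrifuged, and the supernatant was analysed by LC/MS/MS. AUC covers 0 to 8 h. Values are averages of 3 mice.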

[5] = Tmax in ICR mouse at 0.1 mg/kg, iv and 1 mg/kg, po administered as cassette dose by LC-MS/MS analysis; type: ADME, organism-based; conditions: in vivo; summary of the method: as §2
[6] = AUC (0 to 8 hrs) in ICR mouse at 1 mg/kg, po administered as cassette dose by LC-MS/MS analysis; type: ADME, organism-based; design: time < 8 hr, dose 1 mg/kg, route oral; conditions: in vivo; summary of the method: as §2
[7] = Total clearance in ICR mouse at 0.1 mg/kg, iv and 1 mg/kg, po administered as cassette dose by LC-MS/MS analysis; type: ADME, organism-based; conditions: in vivo; summary of the method: as §2
[8] = Oral bioavailability in ICR mouse at 1 mg/kg administered as cassette dose by LC-MS/MS analysis; type: ADME, organism-based; conditions: in vivo; summary of the method: as §2
[9] = test system: MDR; assay: Substrate activity at MDR (unknown origin) assessed as efflux ratio; type: ADME; conditions: human, not told
[10] = Protein binding in mouse plasma at 1 uM; type: ADME, cell-free; conditions: read-out: PPB (converted)
[11] = test system: Mus musculus; assay: Reversal of methamphetamine-induced hyperlocomotion in po dosed ICR mouse pretreated 60 mins post habituation followed by methamphetamine injection after 60 mins measured for 150 mins; type: functional, organism-based
Summary of the method: (§3)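 Male ICR mice (7-8 weeks) were placed individually in locomotor monitors and habituated for 60 min. Drug was then given p.o. (test agent 10 or 30 mg/kg; haloperidol 0.3 mg/kg). Methamphetamine 2 mg/kg s.c. was injected 60 min later, and activity counts were recorded for 150 min after drug dosing. Data are mean ± S.E.M., n=6-7 per group, analysed by Williams' test against vehicle+MAP.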

[12] = test system: Mus musculus; assay: Toxicity in ICR mouse assessed as sedation at 10 and 30 mg/kg, po measured over 60 mins; type: organism-based; conditions: in vivo, 1 h
[13] = test system: Mus musculus; assay: Toxicity in ICR mouse assessed as general malaise at 10 and 30 mg/kg, po measured over 60 mins; type: organism-based; conditions: in vivo, 1 h
[14] = test system: Mus musculus; assay: Reversal of methamphetamine-induced hyperlocomotion in ICR mouse at 0.3 mg/kg, po pretreated 60 mins post habituation followed by methamphetamine injection after 60 mins measured for 150 mins; type: functional, organism-based; summary of the method: as §3

SMILES	EC50 [1] [nM]	solubility [2] [µg/mL]	Emax [3] [%]	also measured
Cc1c(C(=O)NCCO)c(CO)nn1-c1cccc2cc(Cc3cccc(C(F)(F)F)c3)sc12	146	18 (≈ 36.8 µM)	96	–
Cc1nn(-c2cccc3cc(Cc4cccc(C(F)(F)F)c4)sc23)c(CO)c1C(=O)NCCO	21	21 (≈ 42.9 µM)	103	Cmax [4]: 83 ng/mL; Tmax [5]: 1.7 h; AUC(0-t) at 8 h [6]: 406 ng·h/mL; clearance [7]: 12.4 mL/min/kg; bioavailability [8]: 29.9%; efflux ratio [9]: 1.7; fraction unbound at 1 µM [10]: 0.02; Activity [11]: Dose-dependent effect; Activity [12]: Non-Toxic; Activity [13]: Non-Toxic
Cn1nc(-c2cccc3cc(Cc4cccc(C(F)(F)F)c4)sc23)cc1C(=O)NCCO	45	< 0.08	110	–
COCCNC(=O)c1cn(-c2cccc3cc(Cc4cccc(C(F)(F)F)c4)sc23)nc1C	9.6	< 0.1	89	–
Cc1nn(-c2cccc3cc(Cc4cccc(C(F)(F)F)c4)sc23)c(C)c1C(=O)NCCO	15	12 (≈ 25.3 µM)	110	–
O=C(NCCO)c1cnn(-c2cccc3cc(Cc4cccc(C(F)(F)F)c4)sc23)c1	87	< 0.09	73	–
Cc1nn(-c2cccc3cc(Cc4cccc(C(F)(F)F)c4)sc23)cc1C(=O)NCCO	5.2	< 0.1	102	–
COCCNC(=O)c1c(C)nn(-c2cccc3cc(Cc4cccc(C(F)(F)F)c4)sc23)c1C	17	2.9 (≈ 5.95 µM)	104	–
COCCNC(=O)c1cnn(-c2cccc3cc(Cc4cccc(C(F)(F)F)c4)sc23)c1	62	< 0.08	81	–
COCCNC(=O)c1cnn(-c2cccc3cc(Cc4cccc(C(F)(F)F)c4)sc23)c1C	62	1.3 (≈ 2.75 µM)	84	–
O=C(CCCN1CCC(O)(c2ccc(Cl)cc2)CC1)c1ccc(F)cc1	–	–	–	Activity [14]: Active
